Experimental data as given in ChEMBL document CHEMBL1212779, “Ceftobiprole is superior to vancomycin, daptomycin, and linezolid for treatment of experimental endocarditis in rabbits caused by methicillin-resistant Staphylococcus aureus” (Antimicrob Agents Chemother, 2010).
≈ marks a conversion by molar mass, not a printed value.

How the values were obtained:
Staphylococcus aureus [1] = experiment: (§1) Antibacterial activity against methicillin-resistant Staphylococcus aureus COL infected New Zealand White rabbit aortic valve endocarditis model assessed as decrease in bacterial colony forming unit in kidney at 18 mg/kg, iv dosed every 24 hrs for 4 days (reference value: 4.4 +/- 1.0 log10CFU per gram tissue); assay type: functional
Staphylococcus aureus [2] = experiment: as §1, with “spleen” for “kidney”, “5.1” for “4.4”, “0.9” for “1.0”; assay type: functional
Staphylococcus aureus [3] = experiment: as §1, with “vegetation” for “kidney”, “8.4” for “4.4”, “0.7” for “1.0”; assay type: functional
Staphylococcus aureus [4] = experiment: as §1, with “spleen” for “kidney”, “30” for “18”, “12” for “24”, “5.1” for “4.4”, “0.9” for “1.0”; assay type: functional
Staphylococcus aureus [5] = experiment: as §1, with “vegetation” for “kidney”, “30” for “18”, “12” for “24”, “8.4” for “4.4”, “0.7” for “1.0”; assay type: functional
Staphylococcus aureus [6] = experiment: as §1, with “30” for “18”, “12” for “24”; assay type: functional
Oryctolagus cuniculus [7] = experiment: Plasma concentration in Staphylococcus aureus COL infected New Zealand White rabbit aortic valve endocarditis model at 30 mg/kg, iv dosed every 12 hrs for 4 days; assay type: ADME, organism-based; parameters: dose 30 mg/kg, route intravenous; settings: in vivo
In short: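 Plasma was drawn 1 h after dosing from at least 3 rabbits and assayed by HPLC. Each value averages two determinations, read from plasma standard curves. The detection limit was ≤0.5 μg/ml.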

[8] = Half life in Staphylococcus aureus COL infected New Zealand White rabbit aortic valve endocarditis model at 30 mg/kg, iv dosed every 12 hrs for 4 days; assay type: ADME, organism-based, Oryctolagus cuniculus; parameters: dose 30 mg/kg, route intravenous; settings: in vivo
Staphylococcus aureus [9] = experiment: as §1, with “at 25” for “at 18”, “mg/kg, im” for “mg/kg, iv”, “every 8” for “every 24”; assay type: functional; settings: route intramuscular
Staphylococcus aureus [10] = experiment: as §1, with “in spleen” for “in kidney”, “at 25” for “at 18”, “mg/kg, im” for “mg/kg, iv”, “every 8” for “every 24”, “value: 5.1” for “value: 4.4”, “+/- 0.9” for “+/- 1.0”; assay type: functional; settings: route intramuscular
Staphylococcus aureus [11] = experiment: as §1, with “in vegetation” for “in kidney”, “at 25” for “at 18”, “mg/kg, im” for “mg/kg, iv”, “every 8” for “every 24”, “value: 8.4” for “value: 4.4”, “+/- 0.7” for “+/- 1.0”; assay type: functional; settings: route intramuscular
Oryctolagus cuniculus [12] = experiment: Plasma concentration in Staphylococcus aureus COL infected New Zealand White rabbit aortic valve endocarditis model at 25 mg/kg, im dosed every 8 hrs for 4 days; assay type: ADME, organism-based; parameters: dose 25 mg/kg, route intramuscular; settings: in vivo
In short: (§2)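 Rabbits with catheter-induced aortic valve endocarditis received about 1.5 × 10^7 CFU COL iv in 1 ml 0.9% saline 48 h after catheter placement. Dosing started 16–18 h post-infection. Plasma was sampled 1 h post-dose from at least three rabbits per group and assayed by HPLC against plasma standard curves. Each value is the mean of two determinations; detection limit ≤0.5 μg/ml.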

Staphylococcus aureus [13] = experiment: as §1, with “in vegetation” for “in kidney”, “at 75” for “at 18”, “mg/kg, sc” for “mg/kg, iv”, “every 8” for “every 24”, “value: 8.4” for “value: 4.4”, “+/- 0.7” for “+/- 1.0”; assay type: functional; settings: route subcutaneous
Staphylococcus aureus [14] = experiment: as §1, with “in spleen” for “in kidney”, “at 75” for “at 18”, “mg/kg, sc” for “mg/kg, iv”, “every 8” for “every 24”, “value: 5.1” for “value: 4.4”, “+/- 0.9” for “+/- 1.0”; assay type: functional; settings: route subcutaneous
Staphylococcus aureus [15] = experiment: as §1, with “at 75” for “at 18”, “mg/kg, sc” for “mg/kg, iv”, “every 8” for “every 24”; assay type: functional; settings: route subcutaneous
Oryctolagus cuniculus [16] = experiment: Plasma concentration in Staphylococcus aureus COL infected New Zealand White rabbit aortic valve endocarditis model at 75 mg/kg, sc dosed every 8 hrs for 4 days; assay type: ADME, organism-based; parameters: dose 75 mg/kg, route subcutaneous; settings: in vivo; in short: as §2
Staphylococcus aureus [17] = experiment: Antibacterial activity against methicillin-resistant Staphylococcus aureus COL; assay type: functional

Compound: CCCCCCCCCC(=O)N[C@@H](Cc1c[nH]c2ccccc12)C(=O)N[C@H](CC(N)=O)C(=O)N[C@@H](CC(=O)O)C(=O)N[C@@H]1C(=O)NCC(=O)N[C@@H](CCCN)C(=O)N[C@@H](CC(=O)O)C(=O)N[C@H](C)C(=O)N[C@@H](CC(=O)O)C(=O)NCC(=O)N[C@H](CO)C(=O)N[C@@H]([C@H](C)CC(=O)O)C(=O)N[C@@H](CC(=O)c2ccccc2N)C(=O)O[C@@H]1C
- log10CFU/g (Staphylococcus aureus [1]): 2.6
- log10CFU/g (Staphylococcus aureus [2]): 2.3
- log10CFU/g (Staphylococcus aureus [3]): 3.6

Compound: CN[C@H](CC(C)C)C(=O)N[C@H]1C(=O)N[C@@H](CC(N)=O)C(=O)N[C@H]2C(=O)N[C@H]3C(=O)N[C@H](C(=O)N[C@H](C(=O)O)c4cc(O)cc(O)c4-c4cc3ccc4O)[C@H](O)c3ccc(c(Cl)c3)Oc3cc2cc(c3O[C@@H]2O[C@H](CO)[C@@H](O)[C@H](O)[C@H]2O[C@H]2C[C@](C)(N)[C@H](O)[C@H](C)O2)Oc2ccc(cc2Cl)[C@H]1O [VANCOMYCIN]
- log10CFU/g (Staphylococcus aureus [4]): 3.3
- log10CFU/g (Staphylococcus aureus [5]): 5.9
- log10CFU/g (Staphylococcus aureus [6]): 3.1
- Cp (Oryctolagus cuniculus [7]): 34000 ng/mL
- half-life [8]: 1.33 h

Compound: Nc1nc(/C(=N/O)C(=O)N[C@@H]2C(=O)N3C(C(=O)O)=C(/C=C4\CCN([C@@H]5CCNC5)C4=O)CS[C@H]23)ns1 [CEFTOBIPROLE]
- log10CFU/g (Staphylococcus aureus [9]): 1.7
- log10CFU/g (Staphylococcus aureus [10]): 1.8
- log10CFU/g (Staphylococcus aureus [11]): 2.1
- Cp (Oryctolagus cuniculus [12]): 14400 ng/mL

Compound: CC(=O)NC[C@H]1CN(c2ccc(N3CCOCC3)c(F)c2)C(=O)O1 [LINEZOLID]
- log10CFU/g (Staphylococcus aureus [13]): 5.9
- log10CFU/g (Staphylococcus aureus [14]): 2.9
- log10CFU/g (Staphylococcus aureus [15]): 2.5
- Cp (Oryctolagus cuniculus [16]): 28200 ng/mL

Compound: CCOc1ccc2ccccc2c1C(=O)N[C@@H]1C(=O)N2[C@@H]1SC(C)(C)[C@@H]2C(=O)O [NAFCILLIN]
- MIC (Staphylococcus aureus [17]): 256 µg/mL (≈ 618 µM)
